MC4R antag cAMP: blocks human MC4R cAMP signaling; P32245; MC4R-expressing cells, MTII-stimulated cAMP, LANCE TR-FRET; inhibition, % at 6.5 µM; actives 0.48% (n = 360,000); AID 540295;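 active means inhibition above its plate's cutoff, the mean of tested wells on that plate plus 3 SD, cut at about 29% in these data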;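 further: 0% = Melanotan II alone and 100% = Melanotan II plus saturating MCL0020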
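Material: human MC4R-expressing U2OS cells. Probe or stimulus: Melanotan II challenge. Dosing: 6.5 µM single dose. Times: 30-min compound, 1-h challenge, 1-h detection, room temperature. Technique: TR-FRET with Eu-cAMP and labeled anti-cAMP, 671 nm. Replication: singlicate.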
NR1D1 modulator: modulators of human Rev-erb alpha DNA binding. P20393. actives 0.79% (n = 370,000). AID 1259318. activity, % at 10 µM. Rev-erbα–FITC-DNA binding, fluorescence polarization, 90 min;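 active means activity above about 14%, limit read from the data; passing the limit was not always enough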;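 further: 0% = DMSO wells with 35 nM protein and 100% = DMSO wells with 750 nM protein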
MC4R barr agon: human MC4R agonism via beta-arrestin | P32245 | U2OS MC4R beta-arrestin complementation, luminescence; percent of melanotan II response, DMSO zero | activation, % at 8.9 µM | actives 0.98% (n = 360,000);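 active means activation above a per-plate cutoff, the mean activation of sample wells on that plate plus 3 SD, cut at about 8% in these data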
NTR1 agonist: activates human neurotensin receptor 1. AID 493036. P30989. activation, % at 20 µM. NTR1-U2OS beta-arrestin-GFP spot imaging, agonist mode. actives 0.17% (n = 330,000);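 active means activation at or above 40% of the spot to cytoplasm intensity ratio, with at least 20 cells analyzed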;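 further: 0% = DMSO without peptide and 100% = 100 nM NTR1 peptide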
Target sequence (P30989 whole entry, looked up): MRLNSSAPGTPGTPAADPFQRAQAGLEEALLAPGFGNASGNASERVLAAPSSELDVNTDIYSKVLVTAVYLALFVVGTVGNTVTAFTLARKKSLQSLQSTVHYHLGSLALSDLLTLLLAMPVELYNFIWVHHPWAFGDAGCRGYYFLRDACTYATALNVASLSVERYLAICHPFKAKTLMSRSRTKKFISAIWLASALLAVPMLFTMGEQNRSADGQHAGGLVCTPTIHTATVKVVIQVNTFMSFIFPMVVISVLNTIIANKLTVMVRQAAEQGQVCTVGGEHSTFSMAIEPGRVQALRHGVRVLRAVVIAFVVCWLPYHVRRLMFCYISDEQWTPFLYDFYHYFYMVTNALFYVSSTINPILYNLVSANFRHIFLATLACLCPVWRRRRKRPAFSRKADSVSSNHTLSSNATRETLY
PG9 Ab binder: binds the HIV-1 gp120 antibody PG9 | inhibition, % at 6.7 µM | actives 0.43% (n = 360,000) | TR-FRET gp120-PG9 antibody binding | AID 624416; in the data active means inhibition above about 8.5%
MC4R barr ag: human MC4R beta-arrestin agonism confirmation. shares compounds with MC4R barr agon. U2OS MC4R beta-arrestin recruitment, luminescence; scaled DMSO 0%, Melanotan II 100%. activation, % at 8.9 µM. actives 31% (n = 2,400). AID 602192;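 active means mean activation across replicates above the hit cutoff set in the earlier primary screen, cut at about 8% in these data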
MOR DOR agonist: activates mu-delta opioid heterodimer, MC4R agonist counter-screen; shares compounds with MC4R barr agon; U2OS PathHunter beta-arrestin, beta-gal luminescence; percent of deltorphin B response, DMSO zero; activation, % at 9.2 µM; actives 5.8% (n = 2,400);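 active means mean activation across replicates exceeds the hit threshold derived in the earlier primary screen, cut at about 18% in these data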;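 further: 100% = deltorphin B at 0.9 µM final and 0% = DMSO alone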
Starred values were filed as active, the others as inactive; . = not tested or not shown. Shown are actives, neighbours in structure and some others; about 2.5% of the full set was active somewhere.

SMILES	MC4R antag cAMP	NR1D1 modulator	MC4R barr agon	NTR1 agonist	PG9 Ab binder	MC4R barr ag	MOR DOR agonist
CCn1c(SCC(=O)Nc2ccc(NC(=O)c3ccco3)c(OC)c2)nc2ccccc2c1=O	15.4	3.7	17.8*	10.6	0.3	4.6	2.2
CCOc1ccc(C(=O)NC(=S)Nc2ccc(NC(=O)c3ccco3)c(C)c2)cc1[N+](=O)[O-]	5.5	2.3	10.5*	2.1	-0.6	6.6	4.7
CCCCC(=O)OCC(=O)N1N=C(c2c[nH]c3ccccc23)C(O)C1c1ccc(OC)cc1 (stereo unspecified)	11.7	4.6	14.8*	21.8	-0.9	8.3*	4.7
CS(=O)(=O)c1ccc2nc(NC(=O)C3=NN(c4ccccc4)C(=O)CC3)sc2c1	8.9	2.1	-2.2	-0.4	-1.8	.	.
O=C(CCc1ccccc1)N[C@H]1[C@H](OC(=O)c2ccco2)CCC[C@]12C(=O)N(Cc1ccccc1)c1ccccc12	.	2.0	.	.	.	.	.
CCSc1ccc(-c2cc(NC=O)c3ncc(-c4cccc(C(=O)N(C)C)c4)n3c2)cc1	-8.3	5.6	10.5*	.	-2.9	9.1*	2.0
COc1ccc(CNCc2cc3c(C(C)(C)C)nn(-c4ccccc4)c3[nH]c2=O)cc1	10.4	-2.5	15.0*	4.2	1.2	14.1*	12.1
CCN(CC)CCN(C(=O)CCS(=O)(=O)c1ccccc1)c1nc2c(C)cc(C)cc2s1	5.5	5.2	12.0*	2.0	-1.4	3.6	6.1
Cn1ncc2c(Nc3ccc(Br)cc3)nc(Nc3ccc(Br)cc3)nc21	6.0	0.6	-0.4	30.6	-1.5	.	.
CCSc1ccc(-c2cc(NC=O)c3ncc(-c4cccc(C(=O)NCCN(C)C)c4)n3c2)cc1	2.4	13.2	10.9*	.	-1.4	12.9*	11.2
CCOc1ccc2c(c1)nc(SCC(=O)c1cccs1)n2C	12.2	0.1	-1.7	0.1	-3.2	.	.
CCOc1ccc(-c2n[nH]c(C)c2Oc2ccccc2OC)c(O)c1	10.8	3.8	11.7*	7.3	-2.5	3.1	7.2
Cc1ccc2cc(C)c(SCC(=O)Nc3cc(C)on3)nc2c1	18.0	11.2	19.9*	1.3	5.5	6.3	3.3
COc1ccc(NC(=O)c2sc3nc(C)nc(N4CCN(c5ccccn5)CC4)c3c2C)cc1Cl	2.7	18.4	0.7	-0.9	-1.6	.	.
COc1ccc(-c2cc(NC(C)=O)c3ncc(-c4cccc(C(C)=O)c4)n3c2)cc1OC	13.4	-4.8	25.5*	.	-1.0	27.2*	2.0
CC(C)CCNC(=O)C1CCCN(C(=O)c2ccc3c(c2)NC(=O)CS3)C1 (stereo unspecified)	.	6.4	.	.	.	.	.
CC(=O)N(CC(=O)O)c1ccccc1	6.5	1.6	-2.6	0.5	0.1	.	.
CC(=O)Nc1cc(-c2ccccc2)cn2c(-c3ccc(F)cc3)cnc12	12.0	0.5	26.0*	.	-1.1	26.6*	3.0
Cc1ccccc1CNc1ccc(C(CC(N)=O)NC(=O)c2ccc(Br)cc2)cc1[N+](=O)[O-] (stereo unspecified)	0.8	-2.5	15.7*	0.1	-0.2	0.8	2.4
CCCCN1CN2Cc3cc(OC)ccc3C2CS1(=O)=O (stereo unspecified)	.	0.2	.	.	.	.	.
CCOC(=O)CC[C@@H]1CC[C@]2(CCCN(C(=O)C3CCCC3)C2)O1	.	-0.8	.	.	.	.	.
COc1cc(NC(=O)C2CCCN(S(=O)(=O)c3ccc4[nH]c(=O)ccc4c3)C2)cc(OC)c1 (stereo unspecified)	9.9	0.8	-0.1	0.1	-2.5	.	.
CC(C)C1=CC2C3C(=O)N(c4ccccc4)C(=O)C3C1C(=O)C2(C)O (stereo unspecified)	.	11.6	.	.	-1.3	.	.
Oc1ccccc1/C=N/NC(=S)NC1CC2CCC1C2 (stereo unspecified)	10.8	-1.1	12.3*	14.7	-2.3	-1.8	6.6
CCOC(=O)c1sc2nc(C)n(N)c(=O)c2c1C	11.9	-5.5	2.5	-0.3	-3.2	.	.
CCC(=O)N1CCc2cc(Br)c(S(=O)(=O)NCc3ccccc3OC)cc21	.	0.1	.	.	.	.	.
COc1ccc(/C=C/C(=O)NCc2c(C)nn(C)c2C)cc1COc1ccc(Br)cc1	-4.2	2.4	11.6*	4.8	0.3	0.9	2.9

Compound activity deposited in PubChem by several laboratories.
